Assay results: ChEMBL document CHEMBL3112548, “Synthesis and biological evaluation of novel tetrahydro-β-carboline derivatives as antitumor growth and metastasis agents through inhibiting the transforming growth factor-β signaling pathway” (J Med Chem, 2014)
The source made the active and inactive calls. No cut-off for these calls is given here.

Columns and labels:
Mus musculus [1] = assay: Toxicity in nude mouse xenografted with human A549 cells assessed as body weight change at 20 mg/kg, ip qd for 60 days measured up to 60 days; format: organism-based; set-up: dose 20 mg/kg, route intraperitoneal; details: in vivo, 1440 h
Procedure, shortened: (§1)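 Nude mice (5 weeks old, acclimated 1 week) given 5 × 10^5 A549 cells in PBS subcutaneously; at ~10 mm tumor diameter, 15 mice size-matched into three groups (n = 5): DMSO vehicle, 5.0 mg/kg or 20 mg/kg ip in 50 μL DMSO daily for 60 days. Body weight and tumor dimensions measured daily; volume = 0.52 × AB².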

A549 [2] = assay: Antitumor activity against human A549 cells xenografted in nude mouse assessed as suppression of tumor volume at 20 mg/kg, ip qd for 60 days measured up to 60 days; format: functional, organism-based; set-up: dose 20 mg/kg; procedure, shortened: as §1
[3] = Antiproliferative activity against human PC9 cells at 10 uM after 48 hrs by SRB assay; format: functional; details: PC-9, 48 h
Procedure, shortened: (§2)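 SRB assay: 1 × 10^4 cells per well in 96-well plates exposed to compound 48 h; fixed with 10% TCA, stained 30 min at room temperature, washed with 1% acetic acid, dye dissolved in 10 mM Tris base, OD 510 nm. Percent inhibition = decrease in absorbance relative to DMSO control wells.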

[4] = molecular target: TGF-beta receptor type-1 (Homo sapiens) (UniProt P36897); assay: Inhibition of TGFbetaR1-mediated smad phosphorylation in human HaCaT cells at 1 uM measured within 24 hrs by dual-luciferase reporter gene assay
Sequence of TGF-beta receptor type-1 (Homo sapiens) (P36897 whole entry, looked up): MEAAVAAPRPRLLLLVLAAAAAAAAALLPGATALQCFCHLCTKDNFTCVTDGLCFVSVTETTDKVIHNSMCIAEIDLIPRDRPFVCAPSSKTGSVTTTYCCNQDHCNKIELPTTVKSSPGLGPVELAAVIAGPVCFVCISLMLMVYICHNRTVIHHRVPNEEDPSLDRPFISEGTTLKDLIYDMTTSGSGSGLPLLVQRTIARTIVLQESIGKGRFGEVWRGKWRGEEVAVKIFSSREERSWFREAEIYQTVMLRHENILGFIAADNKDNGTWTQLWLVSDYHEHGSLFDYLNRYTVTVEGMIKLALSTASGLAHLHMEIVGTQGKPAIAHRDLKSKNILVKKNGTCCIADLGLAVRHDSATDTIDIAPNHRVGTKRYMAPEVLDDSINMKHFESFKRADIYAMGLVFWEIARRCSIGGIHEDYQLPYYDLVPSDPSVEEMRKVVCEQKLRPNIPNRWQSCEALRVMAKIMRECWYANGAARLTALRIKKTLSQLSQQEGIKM

[5] = Antimigratory activity against human H1299 cells assessed as inhibition of cell migration after 12 to 24 hrs by transwell migration assay; format: functional, cell-based; details: NCI-H1299
Procedure, shortened: (§3)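 Transwell chambers, 8 μm pore filters; 5 × 10^5 cells in DMEM in top chamber with compound, 10% FBS medium below, 37 °C, 5% CO2; after 12−24 h non-migrated cells swabbed off, migrated cells fixed, stained with 0.2% crystal violet in PBS and counted in five random 10× fields per membrane. Means ± SD.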

A549 [6] = assay: Antiproliferative activity against human A549 cells after 48 hrs by SRB assay; format: functional, cell-based; details: A549, 48 h; procedure, shortened: as §2
[7] = Antiproliferative activity against human H1299 cells after 48 hrs by SRB assay; format: functional, cell-based; details: NCI-H1299, 48 h; procedure, shortened: as §2
[8] = Antiproliferative activity against human PC9 cells after 48 hrs by SRB assay; format: functional, cell-based; details: PC-9, 48 h; procedure, shortened: as §2
A549 [9] = assay: Antitumor activity against human A549 cells xenografted in nude mouse assessed as suppression of tumor volume at 5 mg/kg, ip qd for 60 days measured up to 60 days; format: functional, organism-based; set-up: dose 5 mg/kg; procedure, shortened: as §1
A549 [10] = assay: Antimigratory activity against human A549 cells assessed as inhibition of cell migration after 12 to 24 hrs by transwell migration assay; format: functional, cell-based; procedure, shortened: as §3
A549 [11] = assay: Antiproliferative activity against human A549 cells assessed as cell viability at 1 uM after 12 hrs by SRB assay; format: functional, cell-based
NCI-H1299 [12] = assay: Antiproliferative activity against human H1299 cells assessed as cell viability at 1 uM after 12 hrs by SRB assay; format: functional, cell-based
A549 [13] = assay: Antimigratory activity against human A549 cells assessed as decrease in cell migration after 12 hrs by wound healing assay; details: A549, 12 h
[14] = Antimigratory activity against human H1299 cells assessed as decrease in cell migration after 12 hrs by wound healing assay; details: NCI-H1299, 12 h
NCI-H1299 [15] = assay: Antimigratory activity against human H1299 cells assessed as reduction in distance at 1 uM after 24 hrs by time-lapse video microscopy; format: functional, cell-based
Procedure, shortened: (§4)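 H1299 cells (5 × 10^4) in 30 mm dishes pretreated with or without compound for 24 h, then tracked by time-lapse microscopy, one frame per 10 min over 10 h; eight random cells per condition; migration distance and speed taken from track plots. Means ± SD, Student's t test.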

NCI-H1299 [16] = assay: Antimigratory activity against human H1299 cells assessed as reduction of cell velocity at 1 uM after 24 hrs by time-lapse video microscopy; format: functional, cell-based; procedure, shortened: as §4
4T1 = assay: Antitumor activity against mouse 4T1 cells expressing luciferase allograted in ip dosed Balb/c mouse assessed as suppression of tumor volume compound administered for 20 days measured after 20 days; format: functional, organism-based
Procedure, shortened: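 Female Balb/c mice (6 weeks old) given 5 × 10^4 4T1-luciferase cells into mammary fat pad; after 7 days (~5 mm tumors) 24 mice randomized into DMSO vehicle, 1.0 or 5.0 mg/kg/day ip groups; after 20 days tumor burden quantified as bioluminescence by in vivo imaging. Body weight measured daily. Mean ± SD.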

Mus musculus [17] = assay: Toxicity in nude mouse xenografted with human A549 cells assessed as body weight change at 5 mg/kg, ip qd for 60 days measured up to 60 days; format: organism-based; set-up: dose 5 mg/kg, route intraperitoneal; details: in vivo, 1440 h; procedure, shortened: as §1

Row | inhibition [4] [%] | SMILES | inhibition at 10 µM [3] [%] | further results
1 | 11.8 | O=C(Cc1ccc(F)cc1)N1CCc2c([nH]c3ccccc23)C1 | 21 | –
2 | 7.9 | O=C(Cc1ccc(Cl)cc1)N1CCc2c([nH]c3ccccc23)C1 | 33 | –
3 | 29.1 | O=C(Cc1cccc(O)c1)N1CCc2c([nH]c3ccccc23)C1 | 11 | –
4 | 50.1 | O=C(Cc1ccc(CBr)cc1)N1CCc2c([nH]c3ccccc23)C1 | 26 | –
5 | 21 | O=C(Cc1ccc(O)c(O)c1)N1CCc2c([nH]c3ccccc23)C1 | 26 | –
6 | 49 | CCN(CC)c1ccc(CC(=O)N2CCc3c([nH]c4ccccc34)C2)cc1 | 18 | –
7 | 64.2 | O=C(Cc1ccc(O)cc1)N1CCc2c([nH]c3ccccc23)C1 | 39 | –
8 | 11.8 | O=Cc1ccc(CC(=O)N2CCc3c([nH]c4ccccc34)C2)cc1 | 21 | –
9 | 18.1 | Nc1ccc(CC(=O)N2CCc3c([nH]c4ccccc34)C2)cc1 | 8 | –
10 | 72.4 | O=C(Cc1ccccc1)N1CCc2c([nH]c3ccccc23)C1 | 59 | Activity (A549 [9]): Active; IC50 (A549 [10]): < 0.5 µM; IC50 [5]: < 0.5 µM; Activity (A549 [11]): Active; Activity (NCI-H1299 [12]): Active; IC50 (A549 [13]): 0.1 µM; IC50 [14]: 0.1 µM; Activity (NCI-H1299 [15]): Active; IC50 (A549 [6]): 7.9 µM; IC50 [7]: 8.07 µM; IC50 [8]: 5.87 µM; Activity (NCI-H1299 [16]): Active; Activity (4T1): Dose-dependent effect; Activity (Mus musculus [17]): Toxic

Continued, compound first:

Row | SMILES | inhibition [4] [%] | inhibition at 10 µM [3] [%] | further results
11 | COc1cc2ncnc(Nc3ccc(F)c(Cl)c3)c2cc1OCCCN1CCOCC1 [GEFITINIB] | – | – | Activity (Mus musculus [1]): Toxic; Activity (A549 [2]): Active
12 | O=C(Cc1ccccc1)N1CCc2c([nH]c3ccccc23)C1c1ccccc1 (stereo unspecified) | 10.3 | 10 | –
13 | O=C(c1cccs1)N1CCc2c([nH]c3ccccc23)C1 | 2.2 | 9 | –
14 | CC(C)(C)OC(=O)NC(C(=O)N1CCc2c([nH]c3ccccc23)C1)c1ccccc1 (stereo unspecified) | 58.8 | 31 | –
15 | CC(C)(C)OC(=O)NC(Cc1ccccc1)C(=O)N1CCc2c([nH]c3ccccc23)C1 (stereo unspecified) | 44.3 | 0 | –
16 | NC(=O)c1ccc(-c2nc(-c3ccccn3)c(-c3ccc4c(c3)OCO4)[nH]2)cc1 [SB-431542] | – | – | IC50 [5]: 0.5 µM
17 | O=C(c1ccccn1)N1CCc2c([nH]c3ccccc23)C1 | 1.1 | 4 | –
18 | NC(C(=O)N1CCc2c([nH]c3ccccc23)C1)c1ccccc1 (stereo unspecified) | 10.9 | 11 | –
19 | O=C(Cc1ccccc1O)N1CCc2c([nH]c3ccccc23)C1 | 19.7 | 33 | –
20 | O=C(Cc1ccccc1)N1CCc2c([nH]c3ccc(Br)cc23)C1 | – | 47 | –
21 | O=C(N1CCc2c([nH]c3ccccc23)C1)C(O)(c1ccccc1)c1ccccc1 | 12.3 | 0 | –
22 | COC(=O)CC1c2[nH]c3ccccc3c2CCN1C(=O)Cc1ccccc1 (stereo unspecified) | 18.2 | – | –
23 | O=C(O)CC1c2[nH]c3ccccc3c2CCN1C(=O)Cc1ccccc1 (stereo unspecified) | 4.1 | 9 | –
24 | O=C(C(O)c1ccccc1)N1CCc2c([nH]c3ccccc23)C1 (stereo unspecified) | 12.9 | 28 | –
25 | O=C(c1ccccc1)N1CCc2c([nH]c3ccccc23)C1 | 9.5 | 7 | –
26 | O=C(CCc1ccccc1)N1CCc2c([nH]c3ccccc23)C1 | 31.1 | 48 | –
27 | CCC1c2[nH]c3ccccc3c2CCN1C(=O)Cc1ccccc1 (stereo unspecified) | 52.1 | 24 | –
28 | CC1c2[nH]c3ccc(O)cc3c2CCN1C(=O)Cc1ccccc1 (stereo unspecified) | 11.2 | 8 | –
29 | O=C(Cc1ccccc1)N1CCc2c([nH]c3ccc(F)cc23)C1 | – | 78 | IC50 (A549 [6]): 4.85 µM; IC50 [7]: 6.19 µM; IC50 [8]: 7.09 µM
